Assay outcomes deposited in PubChem by several laboratories.
A selection: hits, their analogues and other compounds. The true share with any hit is near 4.1%.
KCNK9 inh = inhibitors of human KCNK9 two-pore domain potassium channel; B-score at 10 µM; 310,000 tested, 1.2% active; HEK293 KCNK9, FluxOR thallium flux fluorescence; hits give low values; Q9NPC2;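 active = ratio B-score over 3 SD below the library mean, with starting fluorescence within 5 SD of its mean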;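 note: negative B-score means less thallium flux so channel inhibition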
KCNQ1 block = blocks the human KCNQ1 potassium channel. P51787. CHO-K1 KCNQ1, FluxOR thallium flux fluorescence; hits give high values. B-score at 10 µM. 310,000 tested, 1.3% active. AID 2642;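 active = compounds whose thallium flux B-score, printed positive for inhibition, exceeds three library SD while starting fluorescence stays within three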;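 note: channel opened by potassium depolarization with thallium stimulus after 20 min compound exposure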
KCNK3 inh = human KCNK3 channel inhibition, primary screen; CHO-KCNK3 thallium flux, FluxOR fluorescence; hits give low values; B-score at 10 µM; 340,000 tested, 0.84% active;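 active = B-score under library mean minus 4 SD, starting fluorescence ratio at most library mean plus 5 SD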;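 note: more negative B-score means stronger inhibition of thallium flux through KCNK3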
hERG protect = hERG (human) protection from proarrhythmic block | Q12809 | CHO-hERG, FluxOR thallium flux, dofetilide IC70 present | activation (rescue from dofetilide block), less the hit threshold, % at 10 µM | 310,000 tested, 0.51% active;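 active = activation above the mean of controls blocked by dofetilide plus 5 SD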;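 note: thallium influx through hERG after potassium depolarization seen as dye fluorescence rise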
Target sequence (Q12809 whole entry, looked up): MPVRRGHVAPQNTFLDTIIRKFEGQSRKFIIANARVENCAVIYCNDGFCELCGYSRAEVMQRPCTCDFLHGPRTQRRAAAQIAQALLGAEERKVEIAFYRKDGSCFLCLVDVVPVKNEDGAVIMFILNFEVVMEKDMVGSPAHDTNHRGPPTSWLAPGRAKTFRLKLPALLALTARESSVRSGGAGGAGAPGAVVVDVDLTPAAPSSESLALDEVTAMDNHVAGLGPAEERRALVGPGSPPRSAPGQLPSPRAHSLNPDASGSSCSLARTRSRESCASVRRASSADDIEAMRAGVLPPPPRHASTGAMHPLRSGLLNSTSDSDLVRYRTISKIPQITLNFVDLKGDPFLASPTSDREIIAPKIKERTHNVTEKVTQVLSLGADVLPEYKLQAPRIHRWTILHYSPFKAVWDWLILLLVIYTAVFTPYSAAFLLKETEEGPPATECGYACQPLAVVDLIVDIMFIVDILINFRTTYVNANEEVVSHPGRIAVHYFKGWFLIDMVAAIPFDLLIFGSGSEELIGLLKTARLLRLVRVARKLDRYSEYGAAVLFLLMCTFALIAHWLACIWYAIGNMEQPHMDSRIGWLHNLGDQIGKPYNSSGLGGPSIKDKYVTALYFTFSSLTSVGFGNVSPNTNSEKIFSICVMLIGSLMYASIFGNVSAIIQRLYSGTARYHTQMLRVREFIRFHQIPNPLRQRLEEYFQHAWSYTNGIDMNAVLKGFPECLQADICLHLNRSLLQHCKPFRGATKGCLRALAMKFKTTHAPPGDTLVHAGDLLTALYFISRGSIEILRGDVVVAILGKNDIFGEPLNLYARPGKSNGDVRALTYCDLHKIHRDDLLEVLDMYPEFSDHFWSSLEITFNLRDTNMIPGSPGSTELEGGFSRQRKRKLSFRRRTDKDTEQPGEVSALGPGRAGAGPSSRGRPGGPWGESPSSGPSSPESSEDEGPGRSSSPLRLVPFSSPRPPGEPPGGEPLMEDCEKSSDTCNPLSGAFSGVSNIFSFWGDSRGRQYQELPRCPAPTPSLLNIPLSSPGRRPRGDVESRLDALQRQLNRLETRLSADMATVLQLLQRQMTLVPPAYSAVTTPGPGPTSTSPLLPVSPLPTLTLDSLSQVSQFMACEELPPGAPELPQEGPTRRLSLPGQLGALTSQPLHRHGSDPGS
KCC2 mod = modulators of human KCC2 chloride dependent transport; Q9H2X9; KCC2 cells, thallium flux FluoZin-2 fluorescence; 190,000 tested, 2.2% active; B-score of Tl+ flux slope (higher = more flux/activation; lower = inhibition) at 10 µM;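 active = thallium flux slope and its plate-corrected score both differing from the plate sample mean at a set confidence after two filtering rounds, in either direction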;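 note: slope of fluorescence scaled to starting intensity during 10 to 20 s after thallium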
KCNQ1 pot = potentiates or activates the human KCNQ1 potassium channel | CHO-K1 KCNQ1, thallium flux FluxOR fluorescence; hits give high values | P51787 | 310,000 tested, 0.35% active | B-score at 10 µM;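 active = fluorescence ratio B-score, a plate-corrected score, at least three library SD, with initial intensity B-score within 5 SD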
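System: Stable KCNQ1 CHO-K1 line | Incubation: 90 min dye loading and 20 min compound exposure, both at room temperature | Measure: Ratio B score | Medium: Assay buffer for compound exposure, DMSO matched across wells | Compound dosing: Single-concentration screen | Probe or stimulus: K+/Tl+ depolarizing stimulus | Measured by: Kinetic FluxOR fluorescence, 10 s baseline plus 110 s post-stimulus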
* hit, by the source's call; i = inactive; / = not tested or not shown.

SMILES	KCNK9 inh	KCNQ1 block	KCNK3 inh	hERG protect	KCC2 mod	KCNQ1 pot
COc1ccccc1N1CN(S(=O)(=O)c2ccc(C)cc2)c2nc3ccccc3nc21	/	/	-9.9*	/	/	/
CCN(CC)C(=O)c1ccccc1NC(=O)CN1C(=O)c2ccccc2S1(=O)=O	i	i	i	0	/	i
Cc1nc(CS(=O)(=O)c2ccc(Cl)cc2)cc(Sc2ccc(Cl)cc2)n1	-6.6*	i	i	-8	/	i
O=C(O)c1cccc(N/N=C(\N=Nc2ccccc2)c2ccccc2)c1	i	6*	i	-10	/	i
CC1=Nc2ccccc2N=C(NC(=O)c2ccccc2)C1c1ccc(Cl)cc1 (stereo not given)	i	12*	i	-3	0.35	i
Oc1ccc(C[C@@H]2CNCCN2CCC23CC4CC(CC(C4)C2)C3)cc1	i	i	i	-12	/	i
CN(C)CC/C=C1\c2cc(F)ccc2CSc2ccccc21	i	i	i	-6	1	i
CSc1ccccc1C(=O)NCCCn1ccnc1	i	i	i	-2	/	i
CCOC(=O)CSc1nc2c([nH]c3ccccc32)c(=O)n1C	i	i	i	6.7*	0.41	i
CC(C)CC(COCc1ccc(C(F)(F)F)cc1)N1CCN(C(=O)c2ccc(C(F)(F)F)cc2)CCC1=O (stereo not given)	-7.1*	i	i	-4	0.044	i
O=C1C(Cl)=C(NCc2cccnc2)C(=O)c2ccccc21	i	9*	i	-17	/	i
Cc1ccccc1C(=O)Nc1ccnn1C1CCN(C(=O)c2cnsn2)CC1	i	i	i	-5	/	i
O=C(Nc1ccc(Cl)c(NC(=O)c2cccs2)c1)c1ccco1	i	i	i	-5	/	i
Cn1c(CNC(=O)c2ccccc2F)nnc1SCc1ccc(Cl)cc1	i	i	i	8.0*	-0.014	i
Cc1ccc(-c2nnc(SCC(=O)NCC3CCCO3)nc2-c2ccc(C)cc2)cc1 (stereo not given)	/	/	i	/	/	/
COc1ccccc1NC(=O)c1ccccc1NS(=O)(=O)c1cccs1	i	6*	i	-12	-0.81	i
CCOc1ccc(OCc2ccc(C(=O)Nc3cccnc3)o2)cc1	i	i	i	-3	0.31	i
CCN(Cc1ccccc1)C(c1ccc(C)cc1)c1nnnn1C(C)(C)C (stereo not given)	-7.8*	i	i	-6	-0.054	i
Cc1ccc(S(=O)(=O)NCC(=O)OCC(=O)NCc2ccco2)cc1	/	/	i	/	/	/
COc1cc(C(=O)NN2C(=O)NC3(CCC(C)CC3)C2=O)ccc1OC(F)F (stereo not given)	/	/	i	/	/	/
C=CCNC(=O)N1CCC(c2nc3ccccc3s2)CC1	i	i	i	-4	/	i
Cc1ccc(F)c(N=Cc2c(O)c3ccccc3oc2=O)c1	i	i	i	-7	/	i
CCOC(=O)N1CCC(NC(=O)c2cc(COc3c(C)cccc3C)on2)CC1	i	i	i	-10	/	i
COc1ccc(C(=O)NCC(C)(C)N2CCOCC2)cc1S(=O)(=O)N1CCCC1	/	/	i	/	/	/
CCN(CC)S(=O)(=O)c1ccc(F)cc1	i	i	i	-11	/	i
SMILES	KCNK9 inh	KCNQ1 block	KCNK3 inh	hERG protect	KCC2 mod	KCNQ1 pot
O=c1c2cc(Cl)ccc2[nH]c(=S)n1Cc1cccs1	i	i	i	3	19*	8*
COc1ccc(CCC(=O)NNC(=O)Cn2nc(C)cc2C)cc1	i	i	i	-8	/	i
CCc1ccc2c(c1)c(N=NC1=NC(=O)CS1)c(O)n2C	i	i	i	1	9.4*	13*
COc1ccc(OC)c(/C=C/C(=O)NCCc2nc3ccccc3[nH]2)c1	i	7*	i	-10	-0.0016	i
O=C(COc1ccccc1[N+](=O)[O-])Nc1ccccc1N1CCCCC1	i	i	i	-9	/	i
CCCCCc1ccc(OCCCC[n+]2cccc(C)c2)c(CCCCC)c1	-7.5*	10*	i	-27	0.78	i
CCCCCCCCCCn1ccc(=N)cc1	i	9*	i	-24	1.2	i
COc1ccc(C)cc1NC(=O)CNC(c1ccccc1)c1ccc(C)cc1 (stereo not given)	-7.6*	i	i	-9	/	i
CCc1nc2c(c(=O)c3ccccc3n2C)c(=O)n1CCc1ccc(OC)cc1	-12*	7*	/	-15	-1.6	i
CC1=CC(c2ccc(Cl)cc2)n2nc(NC(=O)c3ccccc3)nc2N1 (stereo not given)	i	i	i	-14	/	i
Cc1ccc(NC(=S)NNc2ncc(C(F)(F)F)cc2Cl)c(C)c1	i	i	i	-8	4.3*	i
CCOc1ccccc1NC1=C(Cl)C(=O)N(c2ccccc2)C1=O	i	i	i	-11	-0.023	13*
O=C(N/N=C/c1ccccn1)c1ccc(Br)cc1	i	i	i	-6	4.2*	i
Cc1ccc(C(=O)CN2C(=O)NC3(CCc4ccccc43)C2=O)s1 (stereo not given)	/	/	i	/	/	/
Cc1ccccc1NC(=O)CCC(=O)N/N=C/c1ccncc1	i	i	i	-7	/	i
Cc1ccc(C(=O)OCC(=O)Nc2sc3c(c2C#N)CCCCC3)cc1NC(=O)c1ccco1	i	i	i	-10	-0.09	i
O=C(NCC1CCCO1)C(=O)N/N=C\c1ccc2c(c1)OCO2 (stereo not given)	i	i	i	-8	/	i
O=C(Cn1nc(-c2ccccc2)c2ccccc2c1=O)Nc1ccc(O)cc1	i	i	i	15*	1.3	i
COc1cc(C(=O)OCC(=O)NC2CCCCC2)cc2c1OCCO2	/	/	i	/	/	/
CCOC(=O)c1cnc2c(ccc3ccccc32)c1NCCCN(C)C	i	i	i	-9	/	i
CCCCCCC[C@@H](C/C=C/CCC(=O)N(C)C/C(=C/Cl)C/C(=C\C(=O)N1CC(OC)=CC1=O)OC)OC	/	/	-8.8*	/	/	/
O=C(NCCN1CCOCC1)c1ccc(/C=C2\Sc3ccccc3N(Cc3ccccc3F)C2=O)cc1	i	11*	i	-19	/	i
Cc1ccc(-n2nc3ccc(N)cc3n2)c(C)c1	i	i	i	7.0*	/	i
COc1ccc(C(c2c[nH]c3ccccc23)c2c[nH]c3ccccc23)cc1O	i	7*	i	-5	/	i
CCc1nnc(NC(=O)CCC(=O)N2CCN(C3CCCCC3)CC2)s1	i	i	i	4	0.099	13*
CCOC(=O)CCCCCN(Cc1ccccc1)S(=O)(=O)c1ccc([N+](=O)[O-])cc1	i	7*	i	-9	-0.97	i
